Measured values from ChEMBL document CHEMBL1124735, “Dehydrogenase binding by tiazofurin anabolites” (J Med Chem, 1990).

Compound: NC(=O)c1ccc[n+]([C@@H]2O[C@H](COP(=O)([O-])OP(=O)(O)OC[C@H]3O[C@@H](n4cnc5c(N)ncnc54)[C@H](O)[C@@H]3O)[C@@H](O)[C@H]2O)c1
Test: In vitro inhibitory activity against pig heart cytoplasmic malate dehydrogenase (MDH),
In short: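 Pig heart enzymes (cytoplasmic MDH or LDH, from ammonium sulfate suspension) assayed in 0.05 M Tris HCl pH 9.0, with NAD as substrate; rates from NADH appearance by A340 (ε 6.22 mM⁻¹cm⁻¹) or fluorescence calibrated against NADH standards. Run at least in duplicate; kinetic constants from Lineweaver-Burk plots by linear regression.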

B1: Malate dehydrogenase, cytoplasmic (Sus scrofa), P11708 (protein)
chain: MSEPIRVLVTGAAGQIAYSLLYSIGNGSVFGKDQPIILVLLDITPMMGVLDGVLMELQDCALPLLKDVIATDKEEIAFKDLDVAILVGSMPRRDGMERKDLLKANVKIFKCQGAALDKYAKKSVKVIVVGNPANTNCLTASKSAPSIPKENFSCLTRLDHNRAKAQIALKLGVTSDDVKNVIIWGNHSSTQYPDVNHAKVKLQAKEVGVYEAVKDDSWLKGEFITTVQQRGAAVIKARKLSSAMSAAKAICDHVRDIWFGTPEGEFVSMGIISDGNSYGVPDDLLYSFPVTIKDKTWKIVEGLPINDFSREKMDLTAKELAEEKETAFEFLSSA
Question: For B1, which Km is on record?
Answer: 33.9 µM
